Assay outcomes deposited in PubChem BioAssay by several laboratories.
Arrestin-AP2 inh: inhibitors of beta-arrestin/AP2 binding, primary screen, biochemical, GPCR trafficking, flow cytometry; hit rate 0.31% among 340,000; inhibition, % at 10 µM; FITC-arrestin peptide / GST-AP2 beads; AP2 beta2 appendage carries R879A mutation;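 active = inhibition above a set limit, near 3 SD of compounds lacking own fluorescence, cut at about 54% in these data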;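 also: plate controls were DMSO wells for no effect and 5 µM unlabelled arrestin peptide for full effect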
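Measured by: flow cytometry, FL1 (488/535 nm); Material: AP2 appendage R879A on GSH beads; Evaluation: percent response; Timing: pre-incubation 12 min, peptide binding 1 h, room temperature; Also added: 50 nM FITC-arrestin peptide; Medium: PBS with 0.05% Tween 20 and 0.1% BSA.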
PG9 Ab binder: binders of HIV-1 gp120 antibody PG9, primary screen, biochemical, TR-FRET; HIV-1 gp120 / PG9 antibody interaction; TR-FRET gp120-PG9 antibody binding; inhibition, % at 6.7 µM; hit rate 0.43% among 360,000; AID 624416, 2012; in the data active = inhibition above about 8.5%
hiPSC survival: enhancers of single-cell hiPSC survival, primary screen, ATPlite luminescence; hit rate 0.044% among 360,000; survival enhancement, % at 20 µM; 100% = ROCK inhibitor wells, 0% = DMSO; in the data active = survival enhancement above about 18%;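 also: cells exposed to compounds for 16 hours before the ATP read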
ABCB6 inh MLPCN: ABCB6 transporter inhibitors, primary screen, K562-ABCB6 cells, flow cytometry, MLPCN library; ATP-binding cassette sub-family B member 6 (Homo sapiens), Q9NP58; K562-ABCB6 porphyrin accumulation, 1 h; stronger effect = lower value; fluorescence ratio to DMSO, % at 10 µM; hit rate 0.19% among 360,000; AID 602162, 2011;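 active = fluorescence ratio to DMSO below 75%, the collection mean minus 3 SD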;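 also: signal is porphyrin accumulated inside mitochondria; 100% equals median channel fluorescence of DMSO control wells; lower ratio means ABCB6 inhibition with less porphyrin fluorescence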
Target sequence (Q9NP58 whole entry, looked up): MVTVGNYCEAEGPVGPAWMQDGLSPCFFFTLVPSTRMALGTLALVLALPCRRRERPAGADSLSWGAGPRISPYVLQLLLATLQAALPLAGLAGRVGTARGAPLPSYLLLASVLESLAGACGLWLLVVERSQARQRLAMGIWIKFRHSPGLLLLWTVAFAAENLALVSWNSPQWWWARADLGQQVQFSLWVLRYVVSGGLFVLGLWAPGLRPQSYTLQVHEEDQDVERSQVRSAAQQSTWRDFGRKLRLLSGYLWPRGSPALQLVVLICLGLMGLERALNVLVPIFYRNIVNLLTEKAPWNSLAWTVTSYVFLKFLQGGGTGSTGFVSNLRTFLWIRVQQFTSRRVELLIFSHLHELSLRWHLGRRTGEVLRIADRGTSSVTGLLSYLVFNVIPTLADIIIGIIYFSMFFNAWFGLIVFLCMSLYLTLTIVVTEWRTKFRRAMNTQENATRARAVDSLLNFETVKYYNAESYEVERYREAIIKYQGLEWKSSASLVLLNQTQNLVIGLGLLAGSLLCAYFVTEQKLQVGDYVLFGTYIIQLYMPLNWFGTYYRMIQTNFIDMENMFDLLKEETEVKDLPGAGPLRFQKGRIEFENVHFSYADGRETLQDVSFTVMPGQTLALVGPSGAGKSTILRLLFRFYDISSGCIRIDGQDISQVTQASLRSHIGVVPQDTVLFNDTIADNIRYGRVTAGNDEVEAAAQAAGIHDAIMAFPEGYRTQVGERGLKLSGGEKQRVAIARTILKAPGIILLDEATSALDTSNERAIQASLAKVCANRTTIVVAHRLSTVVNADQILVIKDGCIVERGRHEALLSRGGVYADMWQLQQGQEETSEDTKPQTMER
Active calls of the source: *; . = no result given. Most compounds without a hit are left out; they make up all but 0.89% or so of the library.

SMILES | Arrestin-AP2 inh | PG9 Ab binder | hiPSC survival | ABCB6 inh MLPCN
C#CC(=O)N(c1cc(OC)ccc1OC)C(C(=O)NC1CCCC1)c1cccs1 (stereo not given) | 9 | . | -4 | 64*
C[C@H]1C(C(=O)N(C)C2CCCCC2)=Cc2c(n(-c3ccc(F)cc3)c(=O)n2CCCOc2ccccc2)C=C1c1ccccc1 | . | 0 | . | .
CC(C)NC(=O)Cn1cnc2c1c(=O)n(C)c(=O)n2C | 25 | 0 | -3 | 99
NC(=O)c1ncn([C@@H]2O[C@H](C(=O)N[C@H](Cc3c[nH]c4ccccc34)C(=O)N3CCN(C(=O)C4CC4)CC3)[C@@H](O)[C@H]2O)n1 | . | 0 | . | .
COc1ccc(NC(=S)N2CCC(NC(=O)c3ccc(OC)cc3)CC2)cc1 | 22 | 0 | -1 | 74*
CC1CCN(S(=O)(=O)c2ccc3c(c2)C(=NO)c2cc(S(=O)(=O)N4CCC(C)CC4)ccc2-3)CC1 | -4 | 0 | -3 | 70*
O=S(=O)(c1ccc2c(c1)C(=NO)c1cc(S(=O)(=O)N3CCCCC3)ccc1-2)N1CCCCC1 | -4 | 1 | -3 | 72*
CCSC1=N/C(=C\c2cccnc2)C(=O)N1c1ccccc1 | -3 | -2 | 2 | 103
CSc1nc(SCC(=O)NCc2ccco2)c2c3c(sc2n1)CN(C)CC3 | 15 | -2 | 2 | 72*
C[C@@H]1CN([C@@H](C)CO)C(=O)c2cc(Br)cnc2O[C@H]1CN(C)C(=O)C1CC1 | . | -1 | 20* | 97
C[C@@H]1CN(c2ccc(N3CCNC[C@@H]3C)cc2C#N)CCN1Cc1ccccc1 | . | -3 | . | .
Cc1cc(O)cc(=O)n1-c1cccc(C(F)(F)F)c1 | . | -1 | . | .
Nc1c(C(=O)NCC2CCCO2)sc2nc3c(c(-c4ccco4)c12)CC/C3=C\c1ccco1 (stereo not given) | 56* | -3 | -1 | 99
O=C(C1=C(O)C(=O)N(CCN2CCOCC2)C1c1cccc(O)c1)c1cc2ccccc2o1 (stereo not given) | 18 | 3 | 0 | 101
Cc1ccc(C(=O)C2=C(O)C(=O)N(Cc3cccnc3)C2c2ccc(Cl)c(Cl)c2)o1 (stereo not given) | 5 | . | 0 | 100
c1ccc(CN2CCN(c3nc(NCc4ccco4)c4ccccc4n3)CC2)cc1 | 15 | 1 | 30* | 103
COC(=O)c1cc(Br)c(=O)n(-c2ccccc2OC)c1 | 8 | 6 | 6 | 99
CCOC(=O)CSc1nc(N)c(C#N)c(-c2ccc(OCC)cc2)c1C#N | 10 | 12* | 0 | 102
Cc1ccc(C(=O)Nc2sc3c(c2C(=O)NCc2ccco2)CCCC3)cc1 | 2 | 3 | 7 | 96
CCC(C)c1c(O)nc(SCC(=O)N2CCOCC2)[nH]c1=O (stereo not given) | -2 | 2 | 1 | 107
CC(=O)c1c(C)[nH]c(C(=O)Nc2ccc(C)c(S(=O)(=O)N(C)C)c2)c1C | 5 | 0 | -1 | 101
Cc1ccc(OCCN2CCN(c3nc(NCc4ccco4)c4ccccc4n3)CC2)cc1 | 29 | -2 | 24* | 97
Cc1ccc(S(=O)(=O)N2CCN(C(=O)C3CCN(c4ncnc5sc(C)c(C)c45)CC3)CC2)c(C)c1 | -6 | -1 | -2 | 64*
Cc1ccc2nc(-c3ccc4c(c3)OCCO4)cn2c1 | 13 | -3 | -1 | 101
COc1cc(/C=C2\SC(=Nc3ccccc3)N(CCc3c[nH]c4ccccc34)C2=O)ccc1OC(C)C(=O)O (stereo not given) | 3 | -1 | 1 | 73*
SMILES | Arrestin-AP2 inh | PG9 Ab binder | hiPSC survival | ABCB6 inh MLPCN
COc1ccc(N(C(=O)CCl)C(C(=O)NCCc2ccccc2)c2cccs2)cc1Cl (stereo not given) | 14 | 1 | -3 | 25*
CCOC(=O)c1c(NC(=O)c2ccccc2)sc2c(O)c(CN(CC)CC)ccc12 | 6 | 1 | 0 | 69*
CCCCc1c(-c2ccccc2OC)ncn1Cc1cc(F)ccc1F | . | -1 | . | .
C[C@@H](NC(=O)Cn1cnc2c(OCc3ccccc3)ncnc21)c1cccc2ccccc12 | 5 | 2 | -4 | 98
Clc1ccc2c(NCc3ccccn3)ncnc2c1 | -10 | -1 | 0 | 94
CCOC1=C2[C@H](c3ccc(C)cc3)N(S(=O)(=O)c3ccc(C)cc3)C[C@H]2n2c(=O)n(-c3ccccc3)c(=O)n2C1 | . | 1 | 41* | 101
